From PubChem
Rows were chosen to be rich in hits. Some 1.7% of all compounds tested hit in one or more screens of this group.
AI-2 QS mod: Vibrio harveyi AI-2 quorum sensing modulators, primary screen, JMH597 strain, luminescence/OD600 ratio; activity change, % at 7.5 µM; AID 2094, 2009; Vibrio harveyi JMH597 AI-2 luminescence/OD600 ratio, 9 h; active compounds read low; strain lacks LuxN and CqsS sensors; 0 = neutral-control median; 0.4% of 300,000 active; in the data active means activity change below about -75%, passing the limit was not always enough; inconclusive means no clear call, values can overlap the other calls;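 further: luminescence divided by OD600 gain over 9 h not by final OD600 alone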
CAL PDZ FP-1: CAL PDZ peptide-binding inhibitors, primary screen, biochemical, fluorescence polarization, Cer-tagged CAL PDZ, HTS | Golgi-associated PDZ and coiled-coil motif-containing protein (Homo sapiens), Q9HD26 | purified CAL PDZ, TMR-peptide fluorescence polarization, 1 h | inhibition, % at 20 µM | 0.02% of 330,000 active;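 active means highest replicate inhibition of at least 40%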
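System: tagged CAL PDZ domain. Schedule: 1 h room-temperature incubation prior to read. Signal: fluorescence polarization (mP). Measure: percent inhibition from loss of millipolarization.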
Rce1 inhib: yeast Rce1p protease inhibitors, primary screen, biochemical, fluorescence, cell-free homogeneous | 0.27% of 290,000 active | yeast membranes, quenched prenylated peptide cleavage fluorescence | AID 2563, 2010 | calls only | CAAX prenyl protease 2 (Saccharomyces cerevisiae (strain ATCC 204508 / S288c)), Q03530;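 active means fall in fluorescence gain of 50% or more versus controls, with final raw signal at or below 3038400; inconclusive means same 50% fall but final raw signal above 3038400; inactive means fall in fluorescence gain under 50%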
Target sequence (Q03530 whole entry, looked up): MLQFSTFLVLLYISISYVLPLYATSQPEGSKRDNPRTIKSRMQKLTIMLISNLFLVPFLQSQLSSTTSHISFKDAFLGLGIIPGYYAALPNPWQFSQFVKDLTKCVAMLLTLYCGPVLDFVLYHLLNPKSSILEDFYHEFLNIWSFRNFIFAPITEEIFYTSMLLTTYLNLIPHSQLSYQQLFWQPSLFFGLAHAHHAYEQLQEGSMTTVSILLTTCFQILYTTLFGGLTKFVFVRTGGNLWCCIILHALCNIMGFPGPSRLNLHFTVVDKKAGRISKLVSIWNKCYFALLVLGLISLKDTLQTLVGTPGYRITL
ARNT TACC3 PPI: disruptors of ARNT/TACC3 protein interaction, primary screen, biochemical, AlphaScreen, single concentration | Transforming acidic coiled-coil-containing protein 3 (Homo sapiens), Q9Y6A5 | AlphaScreen His-ARNT PAS-B/GST-TACC3 binding, luminescence; TACC3 fragment carries E629A point mutation | inhibition, % at 9.99 µM | 0.66% of 390,000 active | AID 623870, 2012;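 active means mean inhibition of replicates at least 50% and at least half of replicates each reaching 50%; inconclusive means half or more replicates reach 50% but mean below 50%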
CAL PDZ FP-2: untagged CAL PDZ binding inhibitors, primary screen, biochemical, fluorescence polarization, HTS | Golgi-associated PDZ and coiled-coil motif-containing protein (Homo sapiens), Q9HD26 | purified CAL PDZ, TMR-peptide fluorescence polarization, 1 h | inhibition, % at 24.9 µM | 0.92% of 300,000 active | AID 602252, 2012;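 active means mean inhibition of at least 30% with at least half of replicates also reaching 30%; inconclusive means no clear call, values can overlap the other calls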
Numbers stand for hits; – = inactive; ? = inconclusive; · = no result shown; + = active, no number.

SMILES	AI-2 QS mod	CAL PDZ FP-1	Rce1 inhib	ARNT TACC3 PPI	CAL PDZ FP-2
CCNC(=S)N(CCN(C)C)Cc1cc2cc3c(cc2[nH]c1=O)OCO3	–	·	–	–	84
COc1ccccc1CNC(=O)C[C@@H]1C[C@@H]2c3cc(NC(=O)Cc4ccncc4)ccc3O[C@@H]2[C@H](CO)O1	·	·	·	41	·
CCN(CC)CCN(C(=O)c1cc2ccccc2cc1OC)c1nc2ccc(F)cc2s1	–	–	+	·	–
O=C(CSc1nnc(C2CC2)n1Cc1ccccc1)N1CCN(S(=O)(=O)c2ccccc2)CC1	–	–	–	–	42
Cc1[nH]n(-c2cccc3ccccc23)c(=O)c1/C=N/NC(=O)c1cccc([N+](=O)[O-])c1	–	–	–	–	–
COc1cccc(CNC(=O)COC(=O)C23CC4CC(CC(Cl)(C4)C2)C3)c1	·	–	·	–	·
COc1ccc(NS(=O)(=O)c2ccc(NC(=O)C(CCSC)NC(N)=O)cc2)cc1 (centres undefined)	–	–	–	–	–
COc1ccccc1-c1ccc(SCc2ccc(C)cc2)nn1	–	–	–	·	–
CCN1CCN(C(=O)c2cc(=O)c3cc(C)ccc3o2)CC1	–	–	–	·	44
CCC(=O)N(CC1CCC1)C[C@@H]1[C@@H](c2ccccc2)[C@H](CO)N1C(C)=O	·	·	·	–	·
Cc1nccn1-c1ccc(C=O)cc1	–	–	–	–	121
COc1ccc(Oc2ncccc2NC(=O)c2cccc(C)c2C)cc1	–	–	–	–	–
COc1ccc(COC(=O)C2CC(=O)N(Cc3ccccc3)C2)cc1 (centres undefined)	·	–	·	–	+
Nc1ccc(OCc2ccco2)cc1	–	–	–	–	–
O=C(Oc1ccc2c(c1)OCO2)c1ccc(Br)c(S(=O)(=O)N2CCOCC2)c1	·	–	·	–	·
C[C@@H]1CN([C@H](C)CO)C(=O)c2cc(-c3cncnc3)cnc2O[C@H]1CN(C)C(=O)c1ccccc1F	·	·	·	+	·
N/C(=N\OC(=O)Cc1ccc(Cl)cc1)c1ccncc1	–	–	–	–	–
COc1cc(NC(=O)c2cccs2)ccc1NC(=O)Cc1ccccc1	–	–	–	–	42
CCC(C)NC(=O)c1cc2c(=O)n3cccc(C)c3nc2s1 (centres undefined)	–	·	+	–	–
N/C(=N\O)c1ccc([N+](=O)[O-])s1	–	–	–	–	–
O=C(N/N=C\c1ccncc1)c1ccccc1O	–	–	–	–	–
O=C(CC1CCCCC1)NCC1CCCO1 (centres undefined)	–	–	–	–	–
CC(C)(C)C(=O)O/N=C(\N)c1ccc([N+](=O)[O-])s1	-84	–	·	–	–
O=[N+]([O-])c1cnccc1Nc1ccc(Cl)cc1	–	–	–	–	75
CCN(CC)CCCNC(=O)c1ccc2c(SCC(=O)O)c3c(nc2c1)CCC3	–	·	–	·	·
SMILES	AI-2 QS mod	CAL PDZ FP-1	Rce1 inhib	ARNT TACC3 PPI	CAL PDZ FP-2
O=C(O)CCSC1CC(=O)N(c2ccccc2)C1=O (centres undefined)	–	–	–	–	–
O=C(O)/C=C/c1ccc(S(=O)(=O)Nc2ccccc2C(=O)Nc2ccc(F)cc2)cc1	–	–	–	47	–
CCN(CC)c1ccc(NC(=S)NC(=O)Cc2ccccc2)cc1	–	–	–	–	–
O=C(C[C@@H]1C=C[C@H](NC(=O)Nc2ccccc2F)[C@@H](CO)O1)NCc1ccc(-c2ccccc2)cc1	·	·	·	–	·
Cc1cc(SCC(=O)Nc2ccccc2)nc(C)n1	–	–	–	–	–
Cc1ccc(C(=O)NC(=S)NNC(=O)c2ccccc2)cc1	-150	–	–	–	–
C=CCOC(=O)C1=C(C)NC(C)=C(C(=O)OCC=C)C1c1ccco1	–	–	–	–	–
C[C@H](NC(=O)C[C@@H]1CC[C@@H](NC(=O)C2CCC2)[C@H](CO)O1)c1ccccc1	·	·	·	–	·
O=C(NNC(=S)NC(=O)c1ccccc1)c1ccc([N+](=O)[O-])cc1	?	–	–	–	–
O=C(Nc1ccc(Nc2ccccc2)cc1)c1cc([N+](=O)[O-])ccc1Cl	–	–	–	–	46
